The source of these data is ChEMBL document CHEMBL1156008, “Synthesis of novel isoluminol probes and their use in rapid bacterial assays” (Bioorg Med Chem Lett, 2009).

The test system of experiment [1] is Lactococcus lactis. Briefly: Binding affinity to Lactococcus lactis subsp. lactis C2 ATCC 11454 membrane surface measured after second washout with buffer by fluorescence assay. The format is functional. The procedure, abridged: (§1)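 L. lactis C2 grown 18 h at 27 °C in M17 (4% v/v inoculum). 200 µl culture, in triplicate, pelleted (9000g, 2 °C, 10 min); supernatant background subtracted. Pellet resuspended in peptide-isoluminol probe (DMF, diluted in pH 6.4 phosphate buffer, 0.01 M, 0.1 ionic strength) for 10 min at 27 °C. Fluorescence read at ex 360/em 430 nm, then repeated centrifugation/buffer washes; fraction retained calculated.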

Experiment [2] has as its system Lactococcus lactis. In words: Binding affinity to Lactococcus lactis subsp. lactis C2 ATCC 11454 membrane surface measured after first washout with buffer by fluorescence assay. The class given is functional. The procedure, abridged:
as §1

Experiment [3] has as its system Escherichia coli. Briefly: Binding affinity to Escherichia coli ATCC 47076 membrane surface measured after fourth washout with buffer by fluorescence assay. The format is functional, organism-based. The procedure, abridged:
(§2)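 Cell pellets were exposed to peptide-isoluminol probe in pH 6.4 phosphate buffer (0.01 M, 0.1 ionic strength). Probe remaining on cells was then tracked through repeated buffer wash cycles by fluorescence at ex 360/em 430 nm.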

The test system of experiment [4] is Salmonella typhimurium. In words: Binding affinity to Salmonella Typhimurium ATCC 14028 membrane surface measured after fourth washout with buffer by fluorescence assay. Conditions: Salmonella enterica subsp. enterica serovar Typhimurium. The class given is functional, organism-based. The essentials: as §2
Experiment [5] has as its system Lactococcus lactis. In words: Binding affinity to Lactococcus lactis subsp. lactis C2 ATCC 11454 membrane surface by fluorescence assay. The class given is functional. The essentials: as §1
Experiment [6] concerns Staphylococcus aureus. Briefly: Binding affinity to Staphylococcus aureus ATCC 25923 membrane surface measured after second washout with buffer by fluorescence assay. The format is functional, organism-based. The procedure, abridged:
as §2

The subject of experiment [7] is Salmonella typhimurium. Briefly: Binding affinity to Salmonella Typhimurium ATCC 14028 membrane surface measured after second washout with buffer by fluorescence assay. The format is functional, organism-based. The following applies: Salmonella enterica subsp. enterica serovar Typhimurium. The essentials: as §2
Experiment [8] deals with Salmonella typhimurium. Briefly: Binding affinity to Salmonella Typhimurium ATCC 14028 membrane surface by fluorescence assay. The following applies: Salmonella enterica subsp. enterica serovar Typhimurium. The class given is functional, organism-based. The procedure, abridged:
as §2

For experiment [9], the system named is Escherichia coli. Briefly: Binding affinity to Escherichia coli ATCC 47076 membrane surface measured after second washout with buffer by fluorescence assay. The format is functional, organism-based. The essentials: as §2
Experiment [10] deals with Escherichia coli. In words: Binding affinity to Escherichia coli ATCC 47076 membrane surface by fluorescence assay. The format is functional, organism-based. The procedure, abridged: as §2
Experiment [11] deals with Staphylococcus aureus. Briefly: Binding affinity to Staphylococcus aureus ATCC 25923 membrane surface by fluorescence assay. The class given is functional, organism-based. The procedure, abridged: as §2

Molecules are shown by their SMILES. Calls of active or inactive are those of the source. The rule behind the calls is not given here.

Regarding `CCN(CCCCCCNC(=O)COCC(=O)N[C@@H](CCCCN)C(=O)N[C@@H](CCCCN)C(=O)N[C@@H](CCCCN)C(=O)O)c1ccc2c(=O)[nH][nH]c(=O)c2c1`, the Activity in the experiment with Lactococcus lactis [1] is 10%; in the experiment on Lactococcus lactis [2], 23%; with Lactococcus lactis [5] it was 34%. For the same molecule, the outcome in the experiment with Escherichia coli [3] and in the experiment with Salmonella typhimurium [4] was Active.

Regarding `CCN(CCCCCCNC(=O)COCC(=O)NC(CCC(=O)O)C(=O)NC(CCC(=O)O)C(=O)O)c1ccc2c(=O)[nH][nH]c(=O)c2c1` (centres undefined), the result in the experiment on Staphylococcus aureus [6], in the experiment with Salmonella typhimurium [7], in the experiment with Lactococcus lactis [1], in the experiment with Lactococcus lactis [2] and in the experiment with Escherichia coli [9] was Active. Further, the Activity in the experiment with Salmonella typhimurium [8], with Escherichia coli [10], with Staphylococcus aureus [11] and with Lactococcus lactis [5] was 15% in each case.
